# What was measured:
# phosphorylated Elk = assay: Intracellular staining, phosphorylated Elk in AsPC-1; assay type: cell-based, human; details: 2.4 μM, 6 hours, flow cytometry, average of 3 experiments, vs vehicle
# IRAK = assay: Intracellular staining, IRAK in AsPC-1; assay type: cell-based, human; details: 2.4 μM, 6 hours, flow cytometry, average of 3 experiments, vs vehicle
# IKKα = assay: Intracellular staining, IKKα in AsPC-1; assay type: cell-based, human; details: 2.4 μM, 6 hours, flow cytometry, average of 3 experiments, vs vehicle
# IL-8 = IL-8 ELISA, AsPC-1; assay type: cell-based, human; details: 2.4 μg/mL, 6 hours, compared to controls, significant, average of 3 experiments
# TLR-1 = assay: Intracellular staining, TLR-1 in AsPC-1; assay type: cell-based, human; details: 2.4 μM, 6 hours, flow cytometry, average of 3 experiments, vs vehicle
# [1] = tested on: phosphorylated Fos Ser 32; assay: Intracellular staining, phosphorylated Fos in AsPC-1; assay type: cell-based, human; details: 2.4 μM, 6 hours, flow cytometry, average of 3 experiments, vs vehicle
# [2] = tested on: phosphorylated cyclin D1 Thr 286; assay: Intracellular staining, phosphorylated cyclin D1 in AsPC-1; assay type: cell-based, human; details: 2.4 μM, 6 hours, flow cytometry, average of 3 experiments, not statistically significant (student's T test)
# Outline: (§1)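 AsPC-1 cells (complete RPMI, 10% FBS, 37°C, 5% CO2) were exposed 6 h to test compound or vehicle control. They were trypsinized, fixed in 4% paraformaldehyde and permeabilized with ice-cold ethanol. Unconjugated primary antibody to the phospho-epitope (or rabbit IgG isotype) was applied 1 h RT, then PE-conjugated secondary 30 min RT. Flow cytometry, 20,000 events; Student's t test vs vehicle on the mean of 3 experiments.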
# [3] = tested on: TNF-related apoptosis-inducing ligand (TRAIL); assay: Intracellular staining, TRAIL in AsPC-1; assay type: cell-based, human; details: 2.4 μM, 6 hours, flow cytometry, average of 3 experiments, vs vehicle
# [4] = tested on: phosphorylated (active) NFκB p65 (pS529); assay: Intracellular staining, phosphorylated NFκB p65; assay type: cell-based, human; details: AsPC-1; 2.4 μg/mL; 6 hours; flow cytometry; vs vehicle control; average of 3 experiments; student's T test
# Outline: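 AsPC-1 cells were treated 6 h with 2.4 μg/mL test compound or vehicle control. After trypsinization, 4% paraformaldehyde fixation and ice-cold ethanol permeabilization, cells were stained directly 1 h RT with PE-conjugated mouse anti-NFκB p65 (pS529) or mouse IgG isotype; no secondary. Gates were set against the isotype. Flow cytometry, 20,000 events; Student's t test vs vehicle, mean of 3 experiments.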
# phosphorylated Jun Ser73 = assay: Intracellular staining, phosphorylated Jun in AsPC-1; assay type: cell-based, human; details: 2.4 μM, 6 hours, flow cytometry, average of 3 experiments, vs vehicle
# PANC-1 = assay: TUNEL, PANC-1; assay type: cell-based, human; details: 2.4 μg/mL, 24 hours (method), flow cytometry, average of 3 experiments
# Outline: (§2)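 Cells (BxPC-3 and PANC-1 in complete RPMI with 10% FBS; MIA PaCa-2 in DMEM with 5% horse serum plus 10% FBS) were seeded at 500,000 per 6-well well and adhered overnight. They received 2.4 μg/mL test compound or vehicle for 24 h, then were trypsinized, fixed (4% paraformaldehyde) and ethanol-permeabilized. TdT/fluorescein-12-dUTP labelling ran 60 min at 37°C, stopped with 20mM EDTA. Flow cytometry, 20,000 events; Student's t test vs vehicle.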
# BxPC-3 = assay: TUNEL, BxPC-3; assay type: cell-based, human; details: 2.4 μg/mL, 24 hours (method), flow cytometry, average of 3 experiments
# Outline: as §2
# [5] = tested on: phosphorylated GSK3β Ser9; assay: Intracellular staining, phosphorylated GSK3β in AsPC-1; assay type: cell-based, human; details: 2.4 μM, 6 hours, flow cytometry, average of 3 experiments, not statistically significant (student's T test)
# Outline: as §1
# A549 NFκB-luc cell line = assay: Cytotoxicity in A549/NFκB-luc reporter cell line; assay type: cell-based; details: 6 hours treatment
# Outline: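 A549 cells stably carrying an NFκB-driven luciferase reporter, kept in DMEM with 10% FBS, penicillin/streptomycin and 100 μg/mL hygromycin B. Plated at 5 x 10^4 cells/well and allowed to adhere. Given 100 ng/ml TNF-α plus test compound (serial dilutions 0.00013–5 μg/mL) or vehicle for 6 h. Detergent-lysed; lysate equilibrated 30 min with ethidium bromide; fluorescence read at ex 340/em 590 nm.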
# TNFAIP3 = assay: Intracellular staining, TNFAIP3 in AsPC-1; assay type: cell-based, human; details: 2.4 μM, 6 hours, flow cytometry, average of 3 experiments, vs vehicle
# HUVEC cells = assay: Endothelial tube formation assay; assay type: cell-based; details: single experiment, preliminary, data not shown
# [6] = tested on: phosphorylated Akt Ser 473; assay: Intracellular staining, phosphorylated AKT in AsPC-1; assay type: cell-based, human; details: 2.4 μM, 6 hours, flow cytometry, average of 3 experiments, not statistically significant (student's T test)
# Outline: as §1
# MIA PaCa2 = assay: TUNEL, MIA PaCa-2; assay type: cell-based, human; details: 2.4 μg/mL, 24 hours (method), flow cytometry, average of 3 experiments
# Outline: as §2
# TLR-3 = assay: Intracellular staining, TLR-3 in AsPC-1; assay type: cell-based, human; details: 2.4 μM, 6 hours, flow cytometry, average of 3 experiments, vs vehicle
# MIA PaCa-2 = assay: Markers of apoptosis; assay type: cell-based, human; details: 2.4 μg/mL, with the assays used
# Outline: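 Caspase-3/7 luminescence. MIA PaCa-2 cells in DMEM with 5% horse serum and 10% FBS. 10,000 cells/well, adhered overnight, then given 2.4 μg/mL test compound or vehicle for 1, 3, 6 or 24 h. Equal volume of pro-luminescent DEVD substrate added, 30–60 min at RT with shaking, luminescence read. Expressed as fold over vehicle; Student's t test.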
smiles,measurement,setting,value
COc1ccc(/C=C/CCCC[C@H](C)[C@H](O)[C@@H](O)[C@H]2NC(=O)CC3(O)NC(=O)CC3NC(=O)C[C@@H](O)CNC(=O)CN(C)C(=O)[C@@H](Cc3c(C(=O)O)[nH]c4ccccc34)NC(=O)CNC(=O)[C@H]2O)cc1 (some centres unmarked) [microsclerodermin A],"Change in expression, phosphorylated Elk",phosphorylated Elk,No significant changes
same,"Change in expression, IRAK",IRAK,No significant changes
same,"Change in protein level, IKKα",IKKα,no changes at the protein level
same,Increase in IL-8 production,IL-8,about 2.5 fold
same,"Change in expression, TLR-1",TLR-1,No significant changes
same,Level of phosphorylated Fos,[1],statistically significantly upregulated
same,Level of phosphorylated cyclin D1,[2],increased
same,"Change in expression, TRAIL",[3],No significant changes
same,Levels of phosphorylated (active) NFκB p65 (pS529),[4],significantly reduced
same,Level of phosphorylated Jun,phosphorylated Jun Ser73,statistically significantly upregulated
same,Apoptosis (TUNEL DNA fragmentation),PANC-1,induced statistically significant apoptosis
same,Apoptosis (TUNEL DNA fragmentation),BxPC-3,induced statistically significant apoptosis
same,Level of phosphorylated (inactive) GSK3β,[5],increased
same,Cytotoxicity in reporter cell line (in words),A549 NFκB-luc cell line,little or no cytotoxicity
same,"Change in protein level, TNFAIP3",TNFAIP3,no changes at the protein level
same,Endothelial tube formation,HUVEC cells,decreased tube formation
same,Level of phosphorylated AKT,[6],increased
same,DNA fragmentation (TUNEL),MIA PaCa2,not detected
same,"Change in expression, TLR-3",TLR-3,No significant changes
same,Markers of apoptosis,MIA PaCa-2,no markers of apoptosis were seen
